# Assay results from paper PMC11408689 (Nature Communications, 2024).
# Several values for one entry are separate records, joined by “and”; a condition that tells them apart may be missing. Equal entries are not always repeated. Entries after “also recorded” stand apart in the source; their conditions may differ. Starred links: 1 amine or outer side, 2 acyl side, 3 side chain; linkers in the order of their positions; H or OH if unused. Positions of bridges follow the written chain, without caps; N, C: chain ends. Non-standard residues stand in square brackets, D forms with d. Ala(13C3,15N) = 13C3,15N-labelled alanine, [13CH3][13C@H]([15NH][*:1])[13C](=O)[*:2]
# What was measured:
# [1] = test system: nucleus-localized ATF4; test: UPR marker nucleus-localized ATF4 in TH-positive neurons after MPP+ injury; format: cell-based, rat; conditions: for UPR modulating effect on PERK/ATF4 pathway: compared to wild-type C-CDNF
# Summary of the method: (§1)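 Rat primary mesencephalic neurons were pretreated with test compound (PBS stock diluted in medium) from 4 h before injury. They were then exposed on DIV6 to 4 µM MPP+ for 48 h, six wells per condition. Fixed cells were double-stained for TH plus phospho-IRE1α, ATF4 or ATF6, with Hoechst nuclear counterstain. Twenty 10x images per well were analysed automatically for TH/phospho-IRE1α overlap or stained nuclei in TH+ cells. Results are % vs control; one-way ANOVA with Dunnett's test.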
# [2] = test system: phosphorylated IRE1α; test: UPR marker phospho-IRE1α in TH-positive neurons after MPP+ injury; format: cell-based, rat; conditions: for UPR modulating effect on IRE1α pathway: compared to wild-type C-CDNF
# Summary of the method: as §1
# [3] = test system: nucleus-localized ATF6; test: UPR marker nucleus-localized ATF6 in TH-positive neurons after MPP+ injury; format: cell-based, rat
# Summary of the method: as §1
# [4] = target: T1, GRP78-NBD (Homo sapiens, UniProt P11021); test: SEC-SAXS of GRP78-NBD and its complexes with CDNF or C-CDNF; format: binding
# T1 sequence (P11021 26-382): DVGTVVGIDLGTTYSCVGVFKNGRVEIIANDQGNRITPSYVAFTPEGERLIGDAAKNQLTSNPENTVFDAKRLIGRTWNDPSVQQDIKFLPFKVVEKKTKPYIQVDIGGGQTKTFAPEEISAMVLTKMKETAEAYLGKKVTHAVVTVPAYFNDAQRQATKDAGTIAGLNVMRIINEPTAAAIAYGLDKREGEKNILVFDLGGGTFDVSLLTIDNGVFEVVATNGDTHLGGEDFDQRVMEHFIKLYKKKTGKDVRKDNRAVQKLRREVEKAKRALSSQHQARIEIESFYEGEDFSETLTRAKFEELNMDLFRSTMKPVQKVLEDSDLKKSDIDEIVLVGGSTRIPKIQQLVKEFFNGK
# Summary of the method: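 Recombinant human proteins expressed in E. coli: CDNF in T7 Shuffle Express (to keep disulfides), GRP78-NBD in BL21 Star (DE3). In-line SEC-SAXS used 10 μl at ~10 mg/ml on Superdex 200 Increase at 0.35 ml/min and 20 °C, in PBS pH 7.2 with 1.5% glycerol. Data were collected at EMBL P12 (Pilatus 6M) in a 1 mm quartz capillary.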
# [5] = test system: GRP78-NBD; conditions: crystal structure; cited from earlier work
# [6] = target: T1, GRP78-NBD; test: 2D 1H-13C HSQC NMR titration of 13C/15N-Ala labeled C-CDNF with GRP78-NBD; format: binding; conditions: GRP78-NBD 0-65 µM
# [7] = test system: α-synuclein (aSyn) aggregates in dopamine neurons; test: α-synuclein; format: cell-based, rat
# Summary of the method: (§2)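 Rat primary mesencephalic neurons were used. On DIV6, medium (Neurobasal, B27, BDNF, GDNF) was replaced with medium containing 4 µM MPP+ for 48 h. Test compound, from PBS stocks diluted in medium, was added 4 h before MPP+. Six wells per condition; fixed, then immunostained for TH and α-synuclein. Twenty 10x images per well, automated count of TH+ neurons and TH/aSyn overlap area. Reported as % of untreated control; one-way ANOVA with Dunnett's test.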
# [8] = target: T1, GRP78-NBD; test: Spectral shift binding assay; conditions: ligand up to 100 μM; 25 °C
# Summary of the method: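 Tag-free GRP78-NBD (His-tagged, expressed in E. coli BL21 Star (DE3), cobalt-affinity purified, TEV-cleaved, SEC-polished) labelled with NT-650-NHS, held at 10 nM. Ligand serial dilutions were made in PBS pH 7.2 with 0.05% Tween 20, giving 100 μM to 3.05 nM final. Read on Monolith X at 25 °C, 100% LED, as the 670/650 nm ratio. Amplitude is the unbound-to-bound plateau difference.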
# [9] = test system: TH-positive dopamine neurons (rat primary mesencephalic neurons); format: cell-based; conditions: for neuroprotective activity: any of the tested concentrations
# Summary of the method: as §2
# [10] = MPP+ injury, 4 µM, 48 h, p < 0.0001 vs control
# [11] = SEC-SAXS, PBS pH 7.2, 1.5% glycerol, 20 °C
molecule,measurement,setting,value
"C[n+]1ccc(-c2ccccc2)cc1 [MPP^+, 1-methyl-4-phenyl-pyrididium, reference compound]",increase of nucleus-localized ATF4 from control cells,[1]; [10],42.1 ± 6.1
same,increase of S724 phosphorylated IRE1α from control cells,[2]; [10],81.0 ± 5.0%
same,increase of nucleus-localized ATF6 from control cells,[3]; [10],79.5 ± 6.2
"CDNF: Cerebral dopamine neurotrophic factor, CDNFWT (aa 25-187), expressed in E. coli",complex formation with GRP78-NBD,"[4]; shift of SEC-SAXS elution peak to earlier elution, excess ligand",formed a complex with GRP78-NBD
"GRP78-NBD: nucleotide-binding domain of GRP78 (aa 26-382), expressed in E. coli",Dmax (PDDF/P(r) analysis),[4]; [11],6.5 nm and 6.5 ± 0.2 nm
same,Rg (Guinier Analysis),[4]; [11],2.2 nm and 2.2 ± 0.1 nm
same,"Envelope volume (ab initio modeling, Dammif)",[4]; from SEC-SAXS data,83 nm^3
"MANF: mesencephalic astrocyte-derived neurotrophic factor (protein, UniProt P55145 25-182, looked up) Mesencephalic …: LRPGDCEVCISYLGRFYQDLKDRDVTFSPATIENELIKFCREARGKENRLCYYIGATDDAATKIINEVSKPLAHHIPVEKICEKLKKKDSQICELKYDKQIDLSTVDLKKLRVKELKKILDDWGETCKGCAEKSDYIRKINELMPKYAPKAASARTDL",binding to GRP78 nucleotide-binding domain,[5],"binds to the regulatory, nucleotide-binding domain of GRP78 via its C-terminal domain"
"^13C/^15N-Ala-labeled C-CDNF: C-CDNF with labeled alanine residues A135, A145, A162, A175, A179, A180 (disulfide 32-35) peptide: KYEKTLDL[Ala(13C3,15N)]SVDLRKMRV[Ala(13C3,15N)]ELKQILHSWGEECRAC[Ala(13C3,15N)]EKTDYVNLIQEL[Ala(13C3,15N)]PKY[Ala(13C3,15N)][Ala(13C3,15N)]THPKTEL",effect of GRP78-NBD titration on Ala methyl groups,[6],"The three well-resolved methyl groups of A145, A162 and A175 are clearly affected; also recorded: A179 and A180 do not display any clear effects"
"C-CDNF-MT1 (protein, disulfide 32-35) peptide: KYEKTLDLASVDLRKMRVAELKQILHSWGEECRACAAATDYVNLIQELAPKYAATHPKTEL",maximal reduction of aSyn aggregation from MPP+ model effect,"[7]; maximal effect over tested concentrations (5-500 nM), p = 0.4382",21.2 ± 5.9%
same,UPR modulating effect on PERK/ATF4 pathway,[1],nearly completely lost the UPR modulating effect
same,"binding to GRP78-NBD (spectral shift), in words",[8],do not bind to GRP78-NBD
same,neuroprotective activity,[9]; MPP+ 48 h,did not show any neuroprotective activity
same,maximal increase of dopamine neuron survival from MPP+ model effect,"[9]; maximal effect over tested concentrations (5-500 nM), p = 0.9771",13.6 ± 6.7%
same,UPR modulating effect on IRE1α pathway,[2],nearly completely lost the UPR modulating effect
C-CDNF-MT2: C-CDNF mutant E156/157/163A (disulfide 32-35) peptide: KYEKTLDLASVDLRKMRVAELKQILHSWGAACRACAAKTDYVNLIQELAPKYAATHPKTEL,activity in neuroprotection or aSyn aggregation,"[7]; all three tested concentrations, compared to wild-type C-CDNF",very low activity in neuroprotection or aSyn aggregation
same,UPR modulating effect on PERK/ATF4 pathway,[1],nearly completely lost the UPR modulating effect
same,"binding to GRP78-NBD (spectral shift), in words",[8],do not bind to GRP78-NBD
same,neuroprotective activity,[9]; MPP+ 48 h,did not show any neuroprotective activity
same,UPR modulating effect on IRE1α pathway,[2],nearly completely lost the UPR modulating effect
"C-CDNF-MT3 (protein, disulfide 32-35) KYEKTLDLASVDLRKMRVAELKQILHSWGEECAACAEATDYVNLIQELAPKYAATHPKTEL","reduction in aSyn aggregation, change from MPP+ model effect","[7]; 500 nM, MPP+ 48 h, p = 0.0073",−42.1 ± 7.7%
same,decrease in nuclear ATF4,"[1]; 500 nM, p = 0.0498",55.3 ± 8.2%
same,"binding to GRP78-NBD (spectral shift), in words",[8],impaired binding to GRP78-NBD; also recorded: weak binding to GRP78-NBD
same,increase of dopamine neuron survival from MPP+ model effect,"[9]; 500 nM, MPP+ 48 h, p = 0.0878",40.3 ± 8.4%
same,neuroprotective activity,[9]; MPP+ 48 h,reduced potency in the neuroprotection assay
same,decrease in phospho-IRE1α,"[2]; 500 nM, p = 0.0003",67.2 ± 6.0%
same,UPR modulating activity,[2]; 5 and 50 nM,loss of UPR modulating activity
same,ATF6 pathway modulating activity,[3]; 5-500 nM,dose-dependent effect
